EP2 antag: inhibitors of human EP2 prostaglandin E2 receptor. P43116. C6 glioma cells expressing human EP2, cAMP TR-FRET; cells stimulated with saturating PGE2. inhibition, % at 25 µM. 260,000 compounds, 0.52% hits;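 active = percent inhibition above 40 after rounding to a whole number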;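 also: rat C6 glioma host cells with rolipram phosphodiesterase inhibitor present; the protocol text gives 20 µM as final concentration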
Target sequence (P43116 whole entry, looked up): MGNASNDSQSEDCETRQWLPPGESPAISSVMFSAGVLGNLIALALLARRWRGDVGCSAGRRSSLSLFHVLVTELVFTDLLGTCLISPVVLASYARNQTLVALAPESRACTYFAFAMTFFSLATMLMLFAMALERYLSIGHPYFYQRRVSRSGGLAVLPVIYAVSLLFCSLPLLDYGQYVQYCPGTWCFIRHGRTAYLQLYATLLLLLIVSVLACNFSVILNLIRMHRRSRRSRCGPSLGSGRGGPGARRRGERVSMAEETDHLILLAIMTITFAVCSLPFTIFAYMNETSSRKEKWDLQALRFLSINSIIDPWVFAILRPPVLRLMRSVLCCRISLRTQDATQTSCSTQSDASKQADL
Hsp70 activator: switches on Hsp70 transcription; activation, % at 10 µM; 200,000 compounds, 0.04% hits; AID 1203; HeLa Hsp70 promoter luciferase reporter, luminescence; scaled: vehicle 0, proteasome-inhibitor control 100%;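 active = activation above the mean across all tested compounds plus 3 SD, cutoff set per campaign, cut at about 5.5% in these data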;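 also: 100% = MG132 at 30 µM as the positive control and 0% = DMSO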
Dynein transport: blocks dynein driven cargo transport along microtubules | 3617.4 mouse cells, GR-EGFP nuclear translocation imaging; test concentration mostly 20 µM; stimulated with dexamethasone, 1 µM; hits give low values | z-score, hits read low | 220,000 compounds, 0.47% hits | AID 1381;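 active = plate z-score of nuclear minus cytoplasmic receptor signal below a set negative limit, without overly bright fluorescence or cell loss, cut at about -3.5 in these data, passing the limit was not always enough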;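 also: z-score of nuclear minus cytoplasmic ring GR-EGFP intensity difference per well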
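medium = tetracycline-free induction medium containing charcoal-stripped FBS | also added = 1.0 µM final dexamethasone stimulus | schedule = 48 h induction, 1 h compound, 30 min dex at 37 °C | technique = fixed, Hoechst-stained cells imaged at 10x for EGFP | measure = GR-EGFP nuclear translocation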
EP2 mod: EP2 receptor (human) modulation; P43116; EP2-expressing cells, cAMP HTRF FRET, PGE2 co-stimulation; induction, % at 25 µM; 260,000 compounds, 0.83% hits; AID 940;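 active = compounds whose cAMP rise, as percent of the full-agonist control response, exceeds 60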;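 also: rat C6 glioma line stably carrying human EP2 under a CMV promoter; the protocol text gives 20 µM as final concentration; 100% = response of wells given 1 µM PGE2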
An asterisk follows results filed as active; · = no result given; ! = not confirmed by another sample. In the library only some 1.7% were active in any assay of this set; here they are far more common.

SMILES | EP2 antag | Hsp70 activator | Dynein transport | EP2 mod
Cc1ccc2nc(N3C(=O)C(O)=C(C(=O)c4ccco4)C3c3cccs3)sc2c1 (configuration not stated) | 75*! | 1 | -1.4 | 31
COC(=O)CSc1nc2ccc(NC(=O)CSc3nnnn3Cc3ccccc3)cc2s1 | 48* | 0 | -0.93 | -43
CCC(=O)N(CCCN(C)C)c1nc(-c2cc(OC)ccc2OC)cs1 | 3 | 0 | 0.5 | -9
O=C1c2ccccc2-c2cc([N+](=O)[O-])c([N+](=O)[O-])cc21 | 64* | · | · | -35
CCC(c1nnnn1C1CCCC1)N(Cc1cc2ccc(OC)cc2[nH]c1=O)C1CCCC1 (configuration not stated) | 10 | · | · | 26
CCOC(=O)c1c(NC(=O)c2ccc(Cn3cc(Cl)cn3)o2)sc(C(C)=O)c1C | 20 | · | · | 23
COC1=CC(=O)C(O)=C/C1=C\C=C\c1ccccc1 | 111* | · | · | -32
O=C(Nc1nn[nH]n1)c1nc(-c2ccccc2)cc(=O)[nH]1 | 55* | · | · | 20
COc1cccc(NC(=O)Cn2cc(C(C)=O)c3ccccc32)c1 | 12 | · | · | -76
CCOC(=O)c1nnn(-c2nonc2N)c1CN1CCCCCC1 | 3 | -1 | -0.66 | -6
CC1CCN(S(=O)(=O)c2cccc(C(=O)Oc3ccc([N+](=O)[O-])cc3)c2)CC1 | 40* | 0 | -2.2 | -95
COc1cc(C=O)ccc1OCc1cccc(Br)c1 | 2 | 0 | -0.038 | 11
Cc1cc(N2CCOCC2)ccc1/C=C\[N+](=O)[O-] | 57* | 0 | -1.8 | -39
Cc1cc(O)c(C(C)C)cc1C1(c2cc(C(C)C)c(O)cc2C)OC(=O)c2ccccc21 | 76*! | · | 0.22 | 4
COc1ccc(OC)c(-c2csc(N(C)C(=O)COc3ccc(C)cc3)n2)c1 | 54* | · | · | 32
Oc1c(CN2CCN(c3ccccc3)CC2)cc(Br)c2cccnc12 | 41*! | · | -1.4 | 15
Cc1ccc(-n2nnnc2SCC(=O)N2c3ccccc3CC2C)cc1C (configuration not stated) | 10 | · | · | -60
Cc1cc(C=C2C(=O)NC(=O)NC2=O)c(C)n1C1CCCC1 | 8 | · | · | -74
CCCC(=O)OCCNc1cc(Sc2nc3ccccc3[nH]2)c2nonc2c1[N+](=O)[O-] | 35 | 0 | -3.4 | -85
CNc1ccc(/C=C2\COc3ccccc3C2=O)cc1[N+](=O)[O-] | 17 | -1 | 0.7 | -12
CC(=O)c1cccc(NC(=O)COC(=O)c2ccc(S(C)(=O)=O)c([N+](=O)[O-])c2)c1 | 6 | 0 | 0.3 | -80
O=C1c2cccc3c([N+](=O)[O-])ccc(c23)C(=O)N1c1nccs1 | 55* | 0 | 0.23 | -26
Cc1ccc(-c2csc(NC(=O)CSc3nnc(CN4CCOCC4)n3C)n2)cc1 | 8 | · | · | 1
CC(C)(C)C1=CC=C(C(C)(C)C)C(=O)C1=O | 102* | · | -3.7* | -47
C=CCn1c(=S)[nH]c2scc(-c3ccc(C)o3)c2c1=O | 34 | 0 | 1.2 | -7
SMILES | EP2 antag | Hsp70 activator | Dynein transport | EP2 mod
CCOc1ccc(N(CC(=O)N2CCCC2)S(=O)(=O)c2ccccc2)cc1 | 10 | · | · | -5
CCc1ccc2[nH]c(=O)c(CN(Cc3cccnc3)C(c3nnnn3C3CCCCC3)C(C)C)cc2c1 (configuration not stated) | 12 | · | · | 45
Cc1cc(C)c2nc(N3CCCCC3)c(C#N)cc2c1 | 7 | · | · | 63*
O=C(Nc1ccc(Cl)c(C(F)(F)F)c1)NC1CC2CCCC(C1)N2C1CC1 (configuration not stated) | 41* | 0 | 0.76 | ·
Cn1c(N/N=C/c2cccs2)cc(=O)n(C)c1=O | · | 0 | -0.54 | 10
Cc1cccc(N2C(N)=C(C#N)C(C#N)(C#N)C2c2ccccc2)c1 (configuration not stated) | 7 | 0 | -1.3 | 21
Cc1cc2ccccc2n2c(=O)n(CC(=O)N3CCCCCC3)nc12 | 8 | · | · | -27
COc1ccc(-n2nnnc2-c2ccccc2)cc1 | 4 | 0 | 0.079 | 5
CC(C)CC(=O)NC(=S)Nc1cccc2nsnc12 | 24 | 0 | -0.87 | 10
Clc1cccc(Cl)c1C(Nc1nncs1)Nc1nncs1 | 52* | · | · | 15
CC(=O)NC1(c2ccccc2F)CCN(Cc2ccccc2N2CCCC2)CC1 | 5 | · | · | -4
Cc1ccc2oc(=O)n(CC(=O)NCCN3CCc4ccccc43)c2c1 | 10 | · | · | -110
CCN(CC)CCCN1C(=O)C(=O)/C(=C(\O)c2cc(C)ccc2C)C1c1cccs1 (configuration not stated) | 10 | · | · | 3
